KCNQ1 block: blocks the human KCNQ1 potassium channel | CHO-K1 KCNQ1, FluxOR thallium flux fluorescence; stronger effect = higher value | B-score at 10 µM | actives 1.3% (n = 310,000) | AID 2642;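 active = compounds whose thallium flux B-score, printed positive for inhibition, exceeds three library SD while starting fluorescence stays within three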;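 note: channel opened by potassium depolarization with thallium stimulus after 20 min compound exposure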
Target sequence (P51787 whole entry, looked up): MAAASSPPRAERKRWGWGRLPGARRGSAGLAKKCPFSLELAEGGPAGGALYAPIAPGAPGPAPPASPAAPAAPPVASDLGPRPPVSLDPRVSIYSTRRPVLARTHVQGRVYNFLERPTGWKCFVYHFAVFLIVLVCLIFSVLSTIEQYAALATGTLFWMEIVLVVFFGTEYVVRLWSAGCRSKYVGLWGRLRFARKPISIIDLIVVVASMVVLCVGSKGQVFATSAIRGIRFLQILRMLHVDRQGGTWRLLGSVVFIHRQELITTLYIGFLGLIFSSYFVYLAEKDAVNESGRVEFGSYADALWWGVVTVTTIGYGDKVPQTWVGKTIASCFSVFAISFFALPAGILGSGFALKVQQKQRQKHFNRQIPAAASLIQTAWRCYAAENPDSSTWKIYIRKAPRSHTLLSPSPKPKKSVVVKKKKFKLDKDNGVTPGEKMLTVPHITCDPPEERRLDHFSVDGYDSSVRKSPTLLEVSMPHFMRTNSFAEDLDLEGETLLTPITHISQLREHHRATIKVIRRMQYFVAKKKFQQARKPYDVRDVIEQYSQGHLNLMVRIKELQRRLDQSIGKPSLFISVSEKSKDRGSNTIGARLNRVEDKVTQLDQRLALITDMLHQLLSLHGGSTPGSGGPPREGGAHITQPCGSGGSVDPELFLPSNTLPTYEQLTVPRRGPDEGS
KCNK9 inh: human KCNK9 channel inhibition. Q9NPC2. HEK293 KCNK9, FluxOR thallium flux fluorescence; stronger effect = lower value. B-score at 10 µM. actives 1.2% (n = 310,000). AID 488922;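 active = ratio B-score over 3 SD below the library mean, with starting fluorescence within 5 SD of its mean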;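 note: negative B-score means less thallium flux so channel inhibition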
KCNQ1 act: human KCNQ1 channel potentiation or activation | P51787 | CHO-K1 KCNQ1, thallium flux FluxOR fluorescence; stronger effect = higher value | B-score at 10 µM | actives 0.35% (n = 310,000) | AID 2648;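 active = fluorescence ratio B-score, a plate-corrected score, at least three library SD, with initial intensity B-score within 5 SD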
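System: Stable KCNQ1 CHO-K1 line | Incubation: 90 min dye loading and 20 min compound exposure, both at room temperature | Measure: Ratio B score | Medium: Assay buffer for compound exposure, DMSO matched across wells | Compound dosing: Single-concentration screen | Probe or stimulus: K+/Tl+ depolarizing stimulus | Measured by: Kinetic FluxOR fluorescence, 10 s baseline plus 110 s post-stimulus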
hERG protect: hERG (human) protection from proarrhythmic block. activation (rescue from dofetilide block), less the hit threshold, % at 10 µM. Q12809. actives 0.51% (n = 310,000). CHO-hERG, FluxOR thallium flux, dofetilide IC70 present;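 active = activation above the mean of controls blocked by dofetilide plus 5 SD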;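 note: thallium influx through hERG after potassium depolarization seen as dye fluorescence rise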
KCNK3 inh: human KCNK3 channel inhibition, primary screen. CHO-KCNK3 thallium flux, FluxOR fluorescence; stronger effect = lower value. B-score at 10 µM. actives 0.84% (n = 340,000). AID 602410;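 active = B-score under library mean minus 4 SD, starting fluorescence ratio at most library mean plus 5 SD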;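 note: more negative B-score means stronger inhibition of thallium flux through KCNK3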
Kir21 block: blocks the mouse Kir2.1 inward-rectifier potassium channel. AID 1672. actives 0.85% (n = 310,000). B-score at 10 µM. HEK293-Kir2.1, FluxOR thallium flux fluorescence; stronger effect = lower value. P35561;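 active = fluorescence ratio B-score at or below minus 3 SD of library scores, with starting-brightness B-score within 2 SD, cut at about -4.2 in these data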;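 note: channel flux triggered by added potassium and thallium sulfate stimulus; B-score of peak minus minimum fluorescence over baseline after thallium stimulus; more negative B-score means stronger Kir2.1 block with less thallium influx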
KCNK9 block conf: confirmation of human KCNK9 potassium channel inhibitors | shares compounds with KCNK9 inh | HEK293 KCNK9 cells, FluxOR thallium flux fluorescence | inhibition, % at 10 µM | actives 43% (n = 4,900);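 active = thallium signal inhibited by more than 5 SD of the compound-free buffer control wells, on both duplicate plates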;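 note: 0% = assay buffer control wells without compound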
Kir21 sel: selectivity of KCNK9 modulators against mouse Kir2.1. shares compounds with KCNK9 inh. Kir2.1 cells, FluxOR thallium flux fluorescence. inhibition, % at 10 µM. actives 4% (n = 4,900). AID 492993;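 active = thallium signal drop more than 5 SD beyond the mean of the no-compound control wells, seen in both duplicate plates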;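 note: signal is fluorescence rise after thallium addition divided by baseline fluorescence; plate controls were assay buffer only for no effect and full block by chlorpromazine control for full effect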
KCNK9 uninduced: non-induced cell nonspecific activity of KCNK9 modulators; actives 40% (n = 4,900); inhibition, % at 10 µM; shares compounds with KCNK9 inh; non-induced KCNK9-HEK293, FluxOR thallium flux;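 active = thallium signal drop beyond 5 SD of the untreated control mean, on both duplicate plates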;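 note: plate controls were buffer only IC0 wells for no effect and SID17386958 at its maximal inhibitory level for full effect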
KCNK3 confirm: confirmation of human KCNK3 two-pore domain potassium channel inhibitors. AID 651638. shares compounds with KCNK3 inh. ratio percent of control, % at 10 µM. actives 99% (n = 2,400). CHO-KCNK3 thallium flux, FluxOR fluorescence; 0% buffer, 100% carvedilol maximal block;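 active = ratio percent of control, averaged over triplicates, above buffer control mean plus 5 SD, cut at about 64% in these data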;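 note: ratio is the fluorescence rise from min to max over baseline after thallium stimulus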
KCNK3 uninduced: activity in cells without induced KCNK3 expression; shares compounds with KCNK3 inh; non-induced KCNK3 parental cells, FluxOR thallium flux; stronger effect = lower value; thallium flux ratio (lower = more inhibition) at 10 µM; actives 40% (n = 2,400); AID 651747;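 active = thallium flux ratio, averaged over three wells, more than 5 SD below the buffer control mean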;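 note: host cells are CHO cells without KCNK3 induction; ratio is peak minus trough fluorescence over baseline then normalized to buffer controls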
* marks the source's active call; other numbers are inactive results. Most compounds without a hit are left out; they make up all but 3.7% or so of the library.

For Fc1ccc(C2CC(c3cccs3)=NN2c2ccccc2)cc1 (configuration not stated) the results were KCNQ1 block inactive, KCNK9 inh -9.8*, KCNQ1 act inactive, hERG protect -16, KCNK3 inh -8.9*, Kir21 block 0.35, KCNK9 block conf 58%*, Kir21 sel inactive, KCNK9 uninduced 38%*, KCNK3 confirm 104* and KCNK3 uninduced 0.15*.
`Cc1cc(C(=O)N2CCCC(C(=O)c3ccc(Cl)cc3C)C2)no1` (configuration not stated) gave KCNQ1 block inactive, KCNK9 inh inactive, KCNQ1 act inactive, hERG protect -10, KCNK3 inh inactive and Kir21 block 0.
For CC(/C=N/NC(=O)c1nnn(-c2nonc2N)c1CN(C)C)=C\c1ccco1 the results were KCNQ1 block inactive, KCNK9 inh inactive, KCNQ1 act inactive, hERG protect -7, KCNK3 inh inactive and Kir21 block -1.1.
CC(Nc1nc(-c2ccccc2)nc2ccccc12)c1ccccc1 (configuration not stated) was read as KCNQ1 block inactive, KCNK9 inh -8.9*, KCNQ1 act inactive, hERG protect -20, KCNK3 inh -11*, Kir21 block 0.45, KCNK9 block conf inactive, Kir21 sel inactive, KCNK9 uninduced 36%*, KCNK3 confirm 102* and KCNK3 uninduced inactive.
`CC(C)OC(=O)C1CC(C)(O)C(=O)C(C(=O)OC(C)C)C1c1ccc([N+](=O)[O-])cc1` (configuration not stated) gave KCNQ1 block inactive, KCNK9 inh inactive, KCNQ1 act inactive, hERG protect -7, KCNK3 inh inactive and Kir21 block 0.36.
`Cc1ccc(NC(=O)c2ccccc2OCc2c(C)noc2C)cc1S(=O)(=O)N(C)C` gave KCNK3 inh inactive.
For CCC(C)n1c(SCC(=O)Nc2cc(C(C)(C)C)nn2-c2ccccc2)nc2ccccc2c1=O (configuration not stated) the results were KCNQ1 block 10*, KCNK9 inh -8.2*, KCNQ1 act inactive, hERG protect -5, KCNK3 inh inactive, Kir21 block 0.06, KCNK9 block conf 40%*, Kir21 sel inactive, KCNK9 uninduced 38%*, KCNK3 confirm 105* and KCNK3 uninduced 0.13*.
Screening CC1(C)CC(=O)C2=C(C1)N1C(=C(C#N)C2c2ccccc2Cl)N=C(N)c2ccccc21 (configuration not stated) returned KCNQ1 block inactive, KCNK9 inh -15*, KCNQ1 act inactive, hERG protect -10, KCNK3 inh -13*, Kir21 block -0.11, KCNK9 block conf 42%*, Kir21 sel inactive, KCNK9 uninduced 44%*, KCNK3 confirm 90* and KCNK3 uninduced inactive.
`Cc1ccc(CN2CCCN(Cc3cc(C)ccc3C)S2(=O)=O)cc1` gave KCNQ1 block inactive, KCNK9 inh -16*, KCNQ1 act inactive, hERG protect -8, KCNK3 inh -9.8*, Kir21 block -2.1, KCNK9 block conf 62%*, Kir21 sel inactive, KCNK9 uninduced 37%*, KCNK3 confirm 0 and KCNK3 uninduced inactive.
Screening Cn1nc(-c2ccccc2)c(-c2nc(-c3cccc(Cl)c3)no2)c1Cl returned KCNQ1 block inactive, KCNK9 inh -9.6*, KCNQ1 act inactive, hERG protect -10, KCNK3 inh -8.8*, Kir21 block -0.86, KCNK9 block conf 33%*, Kir21 sel inactive, KCNK9 uninduced 30%*, KCNK3 confirm 103* and KCNK3 uninduced inactive.
`O=C(O)CC1S/C(=N/N=C/c2ccccn2)NC1=O` (configuration not stated) gave KCNQ1 block inactive, KCNK9 inh inactive, KCNQ1 act inactive, hERG protect -3, KCNK3 inh inactive and Kir21 block 2.4.
CCOC(=O)C(CCCOc1cccc(CC)c1)C(=O)OCC was read as KCNQ1 block inactive, KCNK9 inh inactive, KCNQ1 act inactive, hERG protect -5, KCNK3 inh -10*, Kir21 block -0.47, KCNK9 block conf inactive, Kir21 sel inactive, KCNK9 uninduced inactive, KCNK3 confirm 108* and KCNK3 uninduced inactive.
Cc1cc(C)cc(-n2ncc3c2CCCC3NC(=O)CCN2Cc3ccccc3C2=O)c1 (configuration not stated) was read as KCNQ1 block inactive, KCNK9 inh inactive, KCNQ1 act inactive, hERG protect -3, KCNK3 inh inactive and Kir21 block -0.64.
For CCOc1ccccc1NC(=O)c1ccc2ccccc2c1 the results were KCNQ1 block inactive, KCNK9 inh -11*, KCNQ1 act inactive, hERG protect -8, KCNK3 inh -9.7*, Kir21 block 0.52, KCNK9 block conf 64%*, Kir21 sel inactive, KCNK9 uninduced 32%*, KCNK3 confirm 113* and KCNK3 uninduced inactive.
`CCCCC[C@H](O)/C=C/[C@H]1CCC(=O)[C@@H]1CCCCCCC(=O)N1CCCCC1CO` (some centres not stated) gave KCNQ1 block inactive, KCNK9 inh -12*, KCNQ1 act inactive, hERG protect -4, KCNK3 inh inactive, Kir21 block -0.1, KCNK9 block conf 60%*, Kir21 sel inactive, KCNK9 uninduced inactive, KCNK3 confirm 85* and KCNK3 uninduced inactive.
COc1ccc(NC(=O)CCN2C(=O)c3ccncc3C2=O)cc1OC was read as KCNQ1 block inactive, KCNK9 inh inactive, KCNQ1 act inactive, hERG protect -4, KCNK3 inh inactive and Kir21 block -0.83.
Screening COc1ccc(OC)c(NC(=O)C(Sc2ccccc2)c2ccccc2)c1 (configuration not stated) returned KCNQ1 block inactive, KCNK9 inh -11*, KCNQ1 act inactive, hERG protect -8, KCNK3 inh inactive, Kir21 block -1.5, KCNK9 block conf 58%*, Kir21 sel inactive and KCNK9 uninduced 46%*.

Compound activity (PubChem BioAssay)
